The record followed here is ChEMBL document CHEMBL1149628, “Synthesis of novel lactam derivatives and their evaluation as ligands for the dopamine receptors, leading to a D(4)-selective ligand” (Bioorg Med Chem, 2007).

Activity calls are given as the source filed them. The rule behind the calls is not given here.

The target in experiment [1] is T1, D(2) dopamine receptor (Homo sapiens, UniProt P14416). The experiment is described as follows: Displacement of [3H]spiperone from human Dopamine receptor D2 isoform long expressed in HEK293 cells at 10 uM. Format: cell-based. An outline of the steps: (§1)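 Whole HEK293 cells expressing hD5 or hD2L were suspended in 50 mM Tris-HCl, 5 mM MgCl2, pH 7.4, with [3H]SCH 23390 (D5) or [3H]spiperone (D2) and run in triplicate for 1.5 h at 27 °C. Samples were filtered on PEI-treated filtermats and counted by scintillation. Non-specific binding was set with fluphenazine 100 µM (D5) or haloperidol 10 µM (D2). The value is % change in bound radioactivity.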

Experiment [2] in a line: Displacement of [3H]spiperone from human Dopamine D4.4 receptor expressed in CHO cells at 10 uM. The format is cell-based.
Experiment [3] deals with T2, D(1B) dopamine receptor (Homo sapiens, UniProt P21918). The experiment is described as follows: Displacement of [3H]SCH 23390 from human Dopamine D5 receptor expressed in HEK293 cells at 10 uM. The format is cell-based. The procedure, abridged:
as §1

Experiment [4] concerns the target T1, D(2) dopamine receptor. Description: Displacement of [3H]Spiperone from human Dopamine receptor D2 isoform long expressed in HEK293 cells. The format is cell-based. The procedure, abridged:
(§2)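 [3H]Spiperone competition on whole-cell suspensions (D2L in HEK293, D4.4 in CHO) in Tris-HCl 50 mM/MgCl2 5 mM pH 7.4, 1.5 h at 27 °C. Non-specific binding defined with 10 µM haloperidol. Filtration over PEI-treated filtermat, scintillation counting. At least two independent triplicate experiments; nonlinear fit IC50 converted to Ki by Cheng-Prusoff.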

A further experiment addresses D(3) dopamine receptor (Homo sapiens, UniProt P35462). The experiment is described as follows: Displacement of [3H]spiperone from human Dopamine D3 receptor expressed in CHO cells. The format is cell-based.
Experiment [5] in a line: Displacement of [3H]spiperone from human Dopamine D4.4 receptor expressed in CHO cells. The format is cell-based. The procedure, abridged: as §2
Experiment [6] concerns the target T2, D(1B) dopamine receptor. The experiment is described as follows: Displacement of [3H]SCH 23390 from human Dopamine D5 receptor expressed in HEK293. An outline of the steps: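 Whole HEK293 cell suspension in 5 mM MgCl2/50 mM Tris-HCl pH 7.4, incubated with [3H]SCH 23390 for 1.5 h at 27 °C. Fluphenazine 100 µM defined non-specific binding. Separation by filtration over polyethyleneimine-treated filters, then scintillation counting. At least two independent experiments, each in triplicate; Ki from IC50 by Cheng-Prusoff.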

The target in experiment [7] is T1, D(2) dopamine receptor. Description: Antagonist activity at human Dopamine receptor D2 isoform long expressed in HEK293 cells assessed as change in quinpirole-induced intracellular calcium response at 10 uM. Set-up: scale not given: the % may be the effect or the level left. Format: functional, cell-based. The procedure, abridged: (§3)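 HEK293 cells stably expressing hD2L or hD5 were loaded with Oregon Green 488 BAPTA-1/AM for 45 min at 37 °C and resuspended in Krebs-Hepes buffer at pH 7.4. Cells were preincubated with compound for 30 min at 37 °C, then given standard agonist at 1 µM final (quinpirole for D2, SKF 38393 for D5). Fluorescence (ex 485, em 520 nm) was read for 30 s; the value is % change of the agonist-induced signal.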

The target in experiment [8] is T1, D(2) dopamine receptor. Description: Antagonist activity at human Dopamine receptor D2 isoform long expressed in HEK293 cells assessed as change in quinpirole-induced intracellular calcium response. The format is functional, cell-based. An outline of the steps:
(§4)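 Intact HEK293 cells stably expressing the receptor, loaded with Oregon Green 488 BAPTA-1/AM plus Pluronic F-127 for 45 min at 37 °C, then suspended in Krebs-Hepes buffer pH 7.4. Fluorescence ex 485/em 520 nm read over 30 s. IC50 by four-parameter fit; Ki via modified Cheng-Prusoff.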

Experiment [9] deals with T2, D(1B) dopamine receptor. Description: Antagonist activity at human Dopamine D5 receptor in HEK293 cells assessed as change in SKF 38393-induced intracellular calcium response at 10 uM. The format is functional, cell-based. Set-up: scale not given: the % may be the effect or the level left. The procedure, abridged: as §3
In experiment [10] the target is T2, D(1B) dopamine receptor. The experiment is described as follows: Antagonist activity at human Dopamine D5 receptor in HEK293 cells assessed as change in SKF 38393-induced intracellular calcium response. The format is functional, cell-based. An outline of the steps: as §4
For experiment [11], the species on record is Homo sapiens. The experiment is described as follows: Selectivity for human dopamine D4.4 receptor over human dopamine receptor D2 isoform long.
Experiment [12] is filed under the species Homo sapiens. Description: Selectivity for human dopamine D4.4 receptor over human dopamine D3 receptor.
Experiment [13] is filed under the species Homo sapiens. The experiment is described as follows: Selectivity for human dopamine D4.4 receptor over human dopamine D5 receptor.

T2 sequence (P21918 whole entry): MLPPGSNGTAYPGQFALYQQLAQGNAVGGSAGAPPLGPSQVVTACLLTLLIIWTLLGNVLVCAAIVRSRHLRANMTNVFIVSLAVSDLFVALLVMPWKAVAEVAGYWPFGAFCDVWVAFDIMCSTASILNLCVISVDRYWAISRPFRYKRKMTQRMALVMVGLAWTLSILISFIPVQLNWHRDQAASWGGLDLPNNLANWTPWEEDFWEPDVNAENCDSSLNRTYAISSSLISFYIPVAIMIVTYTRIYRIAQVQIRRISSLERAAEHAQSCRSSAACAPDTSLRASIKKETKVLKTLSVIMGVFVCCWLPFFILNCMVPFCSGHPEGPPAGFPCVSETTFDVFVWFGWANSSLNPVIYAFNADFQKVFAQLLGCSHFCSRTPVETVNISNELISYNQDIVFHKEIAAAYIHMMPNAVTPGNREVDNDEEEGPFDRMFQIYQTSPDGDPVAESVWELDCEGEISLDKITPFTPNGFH
Sequence of D(3) dopamine receptor (P35462 whole entry): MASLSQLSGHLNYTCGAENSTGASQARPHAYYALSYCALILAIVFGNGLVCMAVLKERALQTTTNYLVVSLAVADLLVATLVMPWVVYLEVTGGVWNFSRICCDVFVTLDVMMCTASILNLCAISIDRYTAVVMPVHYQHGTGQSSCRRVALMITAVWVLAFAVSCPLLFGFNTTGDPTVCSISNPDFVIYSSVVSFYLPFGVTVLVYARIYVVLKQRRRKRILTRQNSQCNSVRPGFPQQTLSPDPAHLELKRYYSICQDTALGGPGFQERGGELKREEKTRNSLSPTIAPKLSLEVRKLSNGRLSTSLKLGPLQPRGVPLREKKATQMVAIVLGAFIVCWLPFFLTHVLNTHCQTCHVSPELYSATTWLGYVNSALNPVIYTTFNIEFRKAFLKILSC
T1 sequence (P14416 whole entry, canonical isoform): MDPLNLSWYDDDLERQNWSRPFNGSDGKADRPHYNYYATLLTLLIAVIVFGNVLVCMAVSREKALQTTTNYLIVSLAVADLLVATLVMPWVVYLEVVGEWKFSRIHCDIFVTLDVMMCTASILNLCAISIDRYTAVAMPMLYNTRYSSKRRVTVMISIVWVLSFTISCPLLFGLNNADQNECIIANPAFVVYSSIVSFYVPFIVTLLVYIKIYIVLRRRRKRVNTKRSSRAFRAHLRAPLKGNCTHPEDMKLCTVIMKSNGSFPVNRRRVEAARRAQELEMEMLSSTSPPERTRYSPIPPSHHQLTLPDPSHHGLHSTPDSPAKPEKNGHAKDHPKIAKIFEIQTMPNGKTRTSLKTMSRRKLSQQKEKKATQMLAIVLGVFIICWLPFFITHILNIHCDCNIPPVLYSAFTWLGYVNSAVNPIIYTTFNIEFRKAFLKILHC

For `O=C1c2ccccc2S(=O)(=O)N1CCCCN1CCN(c2cccc(C(F)(F)F)c2)CC1`, the Activity was 100% at D(2) dopamine receptor [1]; 54% in experiment [2]; 89% on D(1B) dopamine receptor [3]; -44% on D(2) dopamine receptor [7]; 8% on D(1B) dopamine receptor [9]. For the same compound, the Ki is 113 nM at D(2) dopamine receptor [4]; 107 nM at D(3) dopamine receptor; greater than 10000 nM in [5]; 1760 nM on D(1B) dopamine receptor [6]; greater than 10000 nM on D(2) dopamine receptor [8]. The result on D(1B) dopamine receptor [10] was inactive.

Take `O=C1Cc2ccccc2N1CCCCN1CCN(c2cccc(C(F)(F)F)c2)CC1`: the Activity was 105% on D(2) dopamine receptor [1]; 96% in [2]; 93% on D(1B) dopamine receptor [3]; -55% at D(2) dopamine receptor [7]; 26% on D(1B) dopamine receptor [9]. For the same compound, the Ki worked out at 323 nM at D(2) dopamine receptor [4]; 247 nM at D(3) dopamine receptor; 28 nM in experiment [5]; 190 nM at D(1B) dopamine receptor [6]; 416 nM on D(2) dopamine receptor [8]. On D(1B) dopamine receptor [10], the outcome was inactive.

As to `O=C1c2ccccc2S(=O)(=O)N1CCCCN1CCN(c2ccc(Cl)cc2)CC1`, the Activity at D(2) dopamine receptor [1] was 99%; in experiment [2], 101%; at D(1B) dopamine receptor [3] it was 87%; on D(2) dopamine receptor [7] it was -24%; at D(1B) dopamine receptor [9], 4%. Further, the Ki was 177 nM on D(2) dopamine receptor [4]; 287 nM at D(3) dopamine receptor; 36 nM in [5]; 230 nM on D(1B) dopamine receptor [6]; greater than 10000 nM on D(2) dopamine receptor [8]. Also, the outcome on D(1B) dopamine receptor [10] was inactive.

Consider `O=c1c2ccccc2ncn1CCCCN1CCN(c2ccc(Cl)cc2)CC1`, for which the Activity at D(2) dopamine receptor [1] was 100%; in experiment [2], 102%; at D(1B) dopamine receptor [3] it was 76%; on D(2) dopamine receptor [7], -44%; on D(1B) dopamine receptor [9], 5%. In addition, the Ki on D(2) dopamine receptor [4] was 140 nM; on D(3) dopamine receptor, 1780 nM; in [5] it was 158 nM; on D(1B) dopamine receptor [6], 507 nM; on D(2) dopamine receptor [8] it was greater than 10000 nM; at D(1B) dopamine receptor [10] it was “Not Active”.

As to `O=C1Cc2ccccc2N1CCCCN1CCN(c2ccc(Cl)cc2)CC1`, the Activity is 106% on D(2) dopamine receptor [1]; 101% in experiment [2]; 93% on D(1B) dopamine receptor [3]; -28% on D(2) dopamine receptor [7]; 8% at D(1B) dopamine receptor [9]. Further, the inhibition constant (Ki) on D(2) dopamine receptor [4] was determined as 1750 nM; at D(3) dopamine receptor, 1200 nM; in experiment [5] it was 0.04 nM; on D(1B) dopamine receptor [6], 202 nM; at D(2) dopamine receptor [8] it was 375 nM. At D(1B) dopamine receptor [10], the result was inactive. Besides, the Selectivity ratio was greater than 43000 in the experiment filed under Homo sapiens [11], greater than 30000 in the experiment filed under Homo sapiens [12] and greater than 5000 in the experiment filed under Homo sapiens [13].

Regarding `O=C1c2ccccc2CN1CCCCN1CCN(c2cccc(C(F)(F)F)c2)CC1`, the Activity at D(2) dopamine receptor [1] is 106%; in experiment [2] it was 95%; on D(1B) dopamine receptor [3], 99%; on D(2) dopamine receptor [7] it was -53%; at D(1B) dopamine receptor [9], 41%. For the same compound, the Ki came out at 387 nM at D(2) dopamine receptor [4]; 14 nM at D(3) dopamine receptor; 368 nM in experiment [5]; 80.8 nM at D(1B) dopamine receptor [6]; 26 nM on D(2) dopamine receptor [8]. In addition, at D(1B) dopamine receptor [10], the outcome was inactive.

As for `O=c1c2ccccc2ncn1CCCCN1CCN(c2cccc(C(F)(F)F)c2)CC1`, the Activity at D(2) dopamine receptor [1] was 107%; in experiment [2], 98%; at D(1B) dopamine receptor [3] it was 76%; at D(2) dopamine receptor [7] it was -38%; at D(1B) dopamine receptor [9], 9%. In addition, the Ki is 73 nM at D(2) dopamine receptor [4]; 102 nM on D(3) dopamine receptor; 185 nM in experiment [5]; 1700 nM on D(1B) dopamine receptor [6]; greater than 10000 nM at D(2) dopamine receptor [8]. Besides, on D(1B) dopamine receptor [10], the result was inactive.

As to `COc1ccccc1N1CCN(CCCCn2cnc3ccccc3c2=O)CC1`, the values for the Activity at D(2) dopamine receptor [1] and at D(2) dopamine receptor [7] were 105% and -58%, respectively. Further, the Ki at D(2) dopamine receptor [4] turned out to be 184 nM; at D(2) dopamine receptor [8], 1.2 nM.

As for `O=C1c2ccccc2CN1CCCCN1CCN(c2ccc(Cl)cc2)CC1`, the Activity on D(2) dopamine receptor [1] is 105%; in experiment [2] it was 91%; at D(1B) dopamine receptor [3], 100%; on D(2) dopamine receptor [7], -7%; at D(1B) dopamine receptor [9], 21%. For the same compound, the Ki at D(2) dopamine receptor [4] was 760 nM; at D(3) dopamine receptor, 660 nM; in experiment [5] it was 142 nM; at D(1B) dopamine receptor [6], 33.6 nM; at D(2) dopamine receptor [8], greater than 10000 nM. Besides, on D(1B) dopamine receptor [10], the outcome was inactive.
